GPR7 antagonist – GPR7 receptor antagonists, primary screen, cell-based, fluorescence, single concentration; GPR7-expressing cells, fluorescence antagonist assay; inhibition, % at 4.4 µM; 290,000 tested, 1.1% active; AID 1861, 2009; in the data active = inhibition above about 16%, passing the limit was not always enough;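 note: cells stimulated with the agonist NPW; 0% = agonist with vehicle and 100% = vehicle without agonist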
OX1R antag-1 – antagonists of human orexin 1 receptor (OX1R); OX1R-expressing cells, FRET antagonist read-out; inhibition, % at 6.6 µM; 330,000 tested, 1.8% active; AID 485270, 2010; in the data active = inhibition mostly above about 38%, no sharp cut-off; inactive = mostly below about 40%;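 note: 0% = agonist challenge alone and 100% = reference antagonist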
Target sequence (O43613 whole entry, looked up): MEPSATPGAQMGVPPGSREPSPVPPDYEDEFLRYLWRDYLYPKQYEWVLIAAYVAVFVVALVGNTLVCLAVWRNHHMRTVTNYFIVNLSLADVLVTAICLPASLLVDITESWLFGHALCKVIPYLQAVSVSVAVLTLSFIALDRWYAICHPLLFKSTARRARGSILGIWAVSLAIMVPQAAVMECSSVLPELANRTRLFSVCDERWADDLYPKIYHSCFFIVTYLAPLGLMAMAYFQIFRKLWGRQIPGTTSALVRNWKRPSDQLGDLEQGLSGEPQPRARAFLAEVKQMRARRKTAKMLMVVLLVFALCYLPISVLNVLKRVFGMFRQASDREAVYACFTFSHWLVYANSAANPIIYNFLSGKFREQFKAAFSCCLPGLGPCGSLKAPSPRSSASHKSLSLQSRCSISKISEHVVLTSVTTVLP
GalR3 antagonist – GalR3 antagonists in HEK293 cells, primary screen, cell-based, fluorescence readout; HEK293 GalR3-CNG cAMP membrane potential fluorescence; galR3 body fused to GalR1 C-terminus; inhibition, % at 3 µM; 360,000 tested, 0.44% active;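 active = inhibition above the screen-wide average plus 3 SD, cut at about 13% in these data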;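 note: forskolin and galanin both at EC90 stimulate the cells; cAMP rise reported by CNG channel membrane potential dye signal; 0% = forskolin plus galanin with DMSO and 100% = forskolin alone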
OX1R antag-2 – OX1R (HCRTR1) antagonists, primary screen, fluorescence, CHO/OX1R cells, Fluo-8 calcium, orexin A | 330,000 tested, 0.43% active | inhibition, % at 5 µM | Fluo-8 calcium fluorescence | Orexin/Hypocretin receptor type 1 (Homo sapiens), O43613 | AID 434989, 2010;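 active = inhibition above its plate's threshold, mean inhibition of all tested compounds on the plate plus 3 SD, cut at about 37% in these data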;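 note: 0% = orexin A challenge wells and 100% = SB-334867-A antagonist wells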
CHO parental Ca – ATP-evoked calcium signal inhibitors, parental CHO, primary screen, counter-screen for OX1R antagonist project, cell-based, fluorescence, Fluo-8 calcium dye. AID 463079, 2010. parental CHO-K1, ATP-induced calcium, Fluo-8 fluorescence. 330,000 tested, 0.63% active. inhibition, % at 5.6 µM;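 active = inhibition above that plate's mean sample inhibition plus 3 SD, cut at about 26% in these data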;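 note: 0% = ATP-challenged DMSO wells and 100% = DMSO wells without ATP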
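Measured by: calcium-sensitive Fluo-8 fluorescence / Test system: CHO parental line / Controls: ATP-challenged DMSO wells low, unchallenged DMSO wells high / Measure: % inhibition / Compound: single nominal dose of 5.6 µM per compound / Replicates: single well per compound, no replicates / Reagent: ATP as calcium-mobilizing challenge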
GPR7 antag cf – GPR7 receptor antagonists, confirmation, cell-based, fluorescence, single concentration. shares compounds with GPR7 antagonist. GPR7-expressing cells, calcium fluorescence antagonist mode. inhibition, % at 4.4 µM. 2,400 tested, 52% active. AID 1952, 2009; in the data active = inhibition above about 24%;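 note: stimulated with the GPR7 agonist NPW; 0% = agonist plus vehicle and 100% = vehicle alone without agonist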
MCHR1 antagonist – MCHR1 antagonists in cells, counter-screen for GPR7 antagonist project, cell-based, fluorescence, human; 2,400 tested, 62% active; inhibition, % at 4.4 µM; shares compounds with GPR7 antagonist; MCHR1-expressing cells, fluorescence antagonist assay; in the data active = inhibition above about 22%;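 note: 0% = vehicle with agonist and 100% = vehicle without agonist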
* hit, by the source's call; nt = no result given. Only some compounds are listed: those with a hit (about 3.1% of all), similar ones and a draw of the others.

SMILES	GPR7 antagonist	OX1R antag-1	GalR3 antagonist	OX1R antag-2	CHO parental Ca	GPR7 antag cf	MCHR1 antagonist
COc1cc(OC)cc(C(=O)N[C@H](C(=O)OCC(=O)Nc2ccc(F)c(F)c2)C(C)C)c1	21.3*	14.1	9.5	-31.4	-18.2	33.7*	48.3*
O=Cc1ccccc1OCCOc1ccccc1C=O	23.9*	19.2	-10.2	13.5	5.2	12.0	24.8*
COc1ccccc1N1CCN(C(=O)COc2ccc(Cl)cc2Br)CC1	28.4*	22.3	-6.1	-16.8	-14.8	47.7*	46.9*
CCN(CC)S(=O)(=O)c1cccc(C(=O)N/N=C/c2ccccc2OCC(=O)O)c1	19.6	33.4	6.2	3.0	3.9	nt	nt
Cc1cc(Cl)ccc1OC(C)C(=O)N1CCCN(C(=O)C(C)Oc2ccc(Cl)cc2C)CC1 (configuration not stated)	32.3*	31.9	-10.4	13.9	-19.2	62.8*	70.8*
Cc1ccc(-n2c(SCC(=O)N3CCCCC3)nc(O)c(Cc3ccccc3)c2=O)cc1	25.0*	3.8	-7.9	-13.1	-12.1	10.4	3.7
COc1ccc(-c2noc(CN3CCCCC3c3nccn3C)n2)cc1 (configuration not stated)	41.5*	10.6	-7.4	-13.3	-22.9	35.4*	19.5
O=[N+]([O-])c1cc(Cl)cc(/C=N\Nc2ccccn2)c1O	-8.4	66.5	0.0	-11.3	10.2	nt	nt
O=C(Oc1ccc(C(=S)N2CCOCC2)cc1)c1cccc(Cl)c1	14.0	4.9	-8.1	-8.5	-9.3	nt	nt
N#Cc1c(N)[nH]c(C(=O)c2ccccc2)c1-c1ccc(Br)cc1	nt	nt	-6.8	nt	nt	nt	nt
O=C(C1=C(O)C(=O)N(CCc2ccccc2)C1c1ccncc1)c1cc2ccccc2o1 (configuration not stated)	-10.4	33.0	-5.4	-17.1	-9.6	nt	nt
O=C(N/N=C\c1ccc([N+](=O)[O-])o1)c1cncc(Br)c1	-2.3	32.4	-6.5	-5.0	-4.4	nt	nt
COc1cc(C2NC(=S)NC(O)(C(F)(F)F)C2C(=O)c2cccs2)cc(OC)c1O (configuration not stated)	-8.2	-0.6	0.8	-7.6	-8.1	nt	nt
CSc1ccccc1OCc1cc(C(=O)NCC(C)Oc2cccnc2)no1 (configuration not stated)	nt	nt	-3.0	nt	nt	nt	nt
Cc1nonc1OCCNCCNc1ccc([N+](=O)[O-])cc1Cl	24.8*	34.1	-2.5	-19.4	-4.6	11.6	11.3
C[C@@H]1CN([C@@H](C)CO)C(=O)CCCn2cc(nn2)CO[C@H]1CN(C)C(=O)CCC(F)(F)F	nt	nt	-5.2	nt	nt	nt	nt
FC(F)(F)C(F)(F)C(F)(F)c1nc2nc(Cl)c(Cl)nc2[nH]1	nt	nt	-5.0	nt	nt	nt	nt
Cc1ccc(C2NC(=NCc3ccccc3)Nc3nc(C)cc(=O)n32)cc1 (configuration not stated)	26.5*	5.7	-1.8	-24.6	-8.5	-0.2	10.6
COc1ccc(C2Nc3ccccc3C(=O)N2Cc2ccco2)cc1COc1ccccc1F (configuration not stated)	26.0*	41.4	-6.9	0.3	5.2	25.3*	36.1*
CCn1c2ccccc2c2cc(NC(C)=O)ccc21	9.0	32.1	0.4	-10.5	-9.0	nt	nt
CCN(CC)c1ccc(/C=N/NC(=O)c2ccco2)cc1	11.7	39.6	2.2	3.6	-8.0	nt	nt
O=[N+]([O-])c1ccc(NC(=S)NCCc2ccccc2)cc1	46.7*	47.3*	-6.0	6.3	51.2*	60.7*	58.8*
O=C(Cc1nc2ccccc2s1)c1ccc(O)cc1O	25.3*	1.9	nt	0.7	6.4	7.8	3.6
Nc1nnnn1CC(=O)OCc1cccc(Br)c1	27.2*	14.0	-6.1	-8.9	-2.3	-2.9	1.1
